Data taken from ChEMBL document CHEMBL1124344, “5-Piperazinylalkyl-2(3H)-oxazolones with neuroleptic activity” (J Med Chem, 1989).

Assays:
Mus musculus [1] = assay: Antagonistic activity against amphetamine-induced Hypermobility in mice, by administering perorally at a dose of 70 mg/kg; format: functional; details: route oral
Method in brief: (§1)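 Male mice in groups of five, fasted overnight, given oral drug in arabic gum suspension (10 mL/kg) 1 or 5 h ahead. Amphetamine 4 mg/kg ip given 30 min after drug. Ten minutes later locomotion is recorded for 15 min in a photocell actophotometer. ED50 is 50% reduction versus control hypermotility, by probit analysis. Parenthetical entries give the maximal dose and percent activity.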

[2] = Lethal dose in mice (LD50) following i.p. dosing; format: toxicity, organism-based; details: mouse, in vivo, ip
Method in brief: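 Acute toxicity tested in mice by the intraperitoneal route. LD50 is the dose killing 50% of treated mice, computed by Finney probit analysis; values are approximate.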

Mus musculus [3] = assay: Inhibition of spontaneous motor activity in mice, by administering perorally at a dose of 70 mg/kg; format: functional; details: route oral
Method in brief: (§2)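 Mice fasted overnight, then dosed orally with compound (weighed as base) suspended in arabic gum, 10 mL/kg, with vehicle controls; 1 h pretreatment for screening tests, 1 or 5 h for others. Groups of five; locomotor activity counted 10 min in photocell activity cage, at least two groups per dose. ED50 = dose giving 50% inhibition versus controls, by probit analysis.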

Rattus norvegicus [4] = assay: Antagonistic activity against apomorphine-induced stereotypy in rats, by administering perorally at a dose of 70 mg/kg; format: functional; details: route oral
Method in brief: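 Male rats fasted overnight and given oral doses in arabic gum suspension (10 mL/kg) 1 h, or 1 and 5 h, before challenge. Apomorphine 3 mg/kg iv, with stereotypy observed 20 min later. ED50 is the dose inhibiting stereotypy in 50% of rats, per Janssen's method. Parenthetical entries give the maximal dose and percent activity.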

Rattus norvegicus [5] = assay: Activity to evoke catalepsy in rats, by administering perorally at a dose of 70 mg/kg; format: functional; details: route oral
Method in brief: (§3)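 Rats fasted overnight and given oral doses in arabic gum suspension (10 mL/kg), 1 h before screening or 1 and 5 h before profile testing. Forelegs placed on a horizontal bar 7 cm high, three times at 5-min intervals. Immobility of at least 15 s counts as catalepsy. ED50 is the dose giving catalepsy in 50% of rats, by probit analysis. Parenthetical entries give the maximal dose and percent activity.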

Mus musculus [6] = assay: Antagonistic activity against amphetamine-induced Hypermobility in mouse by administering perorally; format: functional; details: po; method in brief: as §1
Mus musculus [7] = assay: Antagonistic activity against amphetamine-induced hypermotility, after 1 hour of peroral administration in mouse; format: functional; details: po; method in brief: as §1
Mus musculus [8] = assay: Antagonistic activity against amphetamine-induced hypermotility, after 5 hour of peroral administration in mouse; format: functional; details: po; method in brief: as §1
Mus musculus [9] = assay: Anticonvulsant activity against tryptamine-induced convulsions, after 1 hour of peroral administration in mouse; format: functional; details: po
Method in brief: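 Compounds were dosed as bases suspended in arabic gum at 10 mL/kg orally, after an overnight fast, with vehicle controls. Protection meant no bilateral forepaw clonic seizures or head twitches (tryptamine), or no tonic hind-limb extension (the other two). ED50 is the dose protecting 50%, by probit analysis.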

Mus musculus [10] = assay: Inhibition of spontaneous motor activity in mouse, by administering perorally; format: functional; details: po; method in brief: as §2
Mus musculus [11] = assay: Inhibition against apomorphine-induced climbing, after 1 hour of peroral administration in mouse; format: functional; details: po
Method in brief: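 Mice were dosed orally (gum arabic suspension, 10 mL/kg, fasted), then given apomorphine 1 mg/kg sc and placed in cylindrical cages with vertical metal bars. Climbing was scored 0 for four paws on the floor, 1 for forefeet on the wall, 2 for four paws on the wall. ED50 is the dose halving the control score.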

Mus musculus [12] = assay: Contractile activity in skeletal muscles, after 1 hour of peroral administration in mouse; format: functional; details: Muscle tissue, po
Method in brief: (§4)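 Male mice were placed for 1 h on a 60° inclined wire screen just after dosing and 4 h later. In a second test, trained mice hung by the forepaws from a horizontal 1.8 mm wire 15 cm up; normal mice touch it with a hind paw within 2 s and stay ≥1 min. ED50 is the dose making 50% fall. Dosing was oral in gum arabic suspension at 10 mL/kg after an overnight fast.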

Mus musculus [13] = assay: Suppression of aggressive behavior, after 1 hour of peroral administration in mouse; format: functional; details: po
Method in brief: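 Male mice made aggressive by isolation in individual black cages for about 1 month plus weekly testosterone cyclopentylpropionate 250 mg/kg sc; pairs preselected for attack on a nonisolated male within 15 min. Oral dosing (arabic gum, 10 mL/kg) 1 or 5 h before test, overnight fast. ED50 = dose suppressing aggression in 50% of animals, probit analysis.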

Mus musculus [14] = assay: Inhibition of spontaneous motor activity, after 1 hour of peroral administration in mouse; format: functional; details: po; method in brief: as §2
Mus musculus [15] = assay: Inhibition of spontaneous motor activity, after 5 hour of peroral administration in mouse; format: functional; details: po; method in brief: as §2
Mus musculus [16] = assay: Inhibitory activity against tremorine-induced salivation, after 1 hour of peroral administration in mouse; format: functional; details: po
Method in brief: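 Male mice fasted overnight, dosed orally with arabic gum suspension (10 mL/kg) 1 or 5 h before test, vehicle controls included. Tremorine 20 mg/kg ip given 1 h after compounds; central (tremor) and peripheral (salivation) parasympathetic signs recorded. ED50 = dose protecting 50% of animals, by probit analysis.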

Mus musculus [17] = assay: Inhibitory activity against tremorine-induced tremors, after 5 hour of peroral administration in mouse; format: functional; details: po
Mus musculus [18] = assay: Suppression of aggressive behavior, after 5 hour of peroral administration in mouse at a dose of 10 mg/kg; format: functional; details: route oral
Method in brief: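 Male mice made aggressive by about 1 month of isolation in individual black cages plus weekly testosterone cyclopentylpropionate 250 mg/kg sc. Pairs preselected for aggressiveness shortly before oral dosing 1 or 5 h beforehand; attack on a nonisolated male within 15 min scored. ED50 is the dose suppressing aggression in 50% of animals.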

Mus musculus [19] = assay: Anticonvulsant activity against electroshock-induced convulsions, after 1 hour of peroral administration in mouse at a dose of 26 mg/kg; format: functional; details: route oral
Method in brief: (§5)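 Male mice dosed orally (arabic gum, 10 mL/kg) 1 or 5 h before challenge with tryptamine 100 mg/kg iv, pentylenetetrazol 110 mg/kg ip, or maximal electroshock. Protection means no bilateral forepaw clonic seizures and head twitches (tryptamine) or no tonic hind-limb extension (others). ED50 protects 50% of mice.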

Mus musculus [20] = assay: Potentiation against pentobarbital-induced sleeping, after 1 hour of peroral administration in mouse; format: functional; details: po
Method in brief: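 Female mice fasted overnight, dosed orally 1 or 5 h beforehand as arabic gum suspension, 10 mL/kg, with vehicle controls. Subhypnotic pentobarbital 10 mg/kg iv; 3 min later placed on back, effect scored as complete loss of righting reflex for at least 15 s. ED50 = dose producing this in 50% of mice, probit analysis.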

Mus musculus [21] = assay: Contractile activity in skeletal muscles, after 5 hour of peroral administration in mouse at a dose of 40 mg/kg; format: functional; details: Muscle tissue, route oral
Method in brief: (§6)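 Male mice suspended by forepaws from a 1.8-mm wire stretched 15 cm above a plane. Trained normal mice touch the wire with a hind paw within 2 s (traction) and hang at least 1 min (suspension). Oral dosing 1 or 5 h before. ED50 is the dose making 50% of mice fall without traction and suspension.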

Mus musculus [22] = assay: Activity of inclined screen in mouse, after 1 hour of peroral administration in mouse; format: functional
Method in brief: (§7)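 Male mice placed for 1 h on a wire screen inclined 60°, just after oral dosing and 4 h later; ataxic or relaxed mice slide off. Fasted overnight, 10 per dose, vehicle controls. Compounds weighed as bases, suspended in arabic gum, 10 mL/kg orally; ED50 by Finney probit analysis.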

Mus musculus [23] = assay: Activity of inclined screen in mouse, after 5 hour of peroral administration in mouse; format: functional; method in brief: as §7
Mus musculus [24] = assay: Anticonvulsant activity against pentylenetetrazole-induced convulsions, after 5 hour of peroral administration in mouse at a dose of 40 mg/kg; format: functional; details: route oral; method in brief: as §5
Mus musculus [25] = assay: Anticonvulsant activity against tryptamine-induced convulsions, after 5 hour of peroral administration in mouse at a dose of 40 mg/kg; format: functional; details: route oral; method in brief: as §5
Mus musculus [26] = assay: Effect on skeletal muscle tone, after 1 hour of peroral administration in mouse; format: functional; details: Muscle tissue, po; method in brief: as §6
Mus musculus [27] = assay: Effect on skeletal muscle tone, after 5 hour of peroral administration in mouse; format: functional; details: Muscle tissue, po; method in brief: as §4
Rattus norvegicus [28] = assay: Activity to evoke catalepsy, after 1 hour of peroral administration in rats; format: functional; details: po; method in brief: as §3
Rattus norvegicus [29] = assay: Antagonistic activity against apomorphine-induced stereotypy, after 1 hour of peroral administration in rats at a dose of 80 mg/kg; details: po, read-out: Inhibition
Rattus norvegicus [30] = assay: Antagonistic activity against amphetamine-induced stereotypy, after 1 hour of peroral administration in rats at a dose of 20 mg/kg; details: po, read-out: Inhibition
Rattus norvegicus [31] = assay: Antagonistic activity against amphetamine-induced stereotypy, after 5 hour of peroral administration in rats at a dose of 20 mg/kg; details: po, read-out: Inhibition
Rattus norvegicus [32] = assay: Antagonistic activity against apomorphine-induced stereotypy, after 5 hour of peroral administration in rats at a dose of 80 mg/kg; details: po, read-out: Inhibition
Rattus norvegicus [33] = assay: Antagonistic activity against apomorphine-induced stereotypy in rats, by administering perorally at a dose of 80 mg/kg; details: po, read-out: Inhibition
Rattus norvegicus [34] = assay: Inhibition against conditioned avoidance response, after 5 hour of peroral administration in rats at a dose of 20 mg/kg; details: po, read-out: Inhibition
Rattus norvegicus [35] = assay: Inhibition against conditioned avoidance response, after 1 hour of peroral administration in rats; format: functional; details: po
Method in brief: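 Male rats were trained in a shuttle box to avoid grid-floor shock by crossing compartments during a warning period. Dosing was oral as a gum arabic suspension at 10 mL/kg after an overnight fast. Percent inhibition was computed against a pretraining test. ED50 is the dose giving 50% inhibition.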

Mus musculus [36] = assay: Anticonvulsant activity against pentylenetetrazole-induced convulsions, after 1 hour of peroral administration in mouse at a dose of 40 mg/kg; format: functional; details: route oral; method in brief: as §5
Mus musculus [37] = assay: Inhibitory activity against tremorine-induced tremors, after 1 hour of peroral administration in mouse; format: functional; details: po
Method in brief: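 Male mice given oral drug, then tremorine 20 mg/kg ip 1 h later; central tremor and peripheral salivation recorded. ED50 is the dose protecting 50% of animals from tremorine effects, by probit analysis.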

Rattus norvegicus [38] = assay: Body weight gain, after 1 hour of peroral administration in rats; format: functional; details: po
Method in brief: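 Female rats (250–280 g), individually caged, on 22-h food deprivation with pellets 10–12 a.m.; weighed before and after eating. After 30–40 days training, oral drug given 1 h before the 2-h feeding. Weight gain expressed as percent of the two preceding control days; ED50 is the dose giving 50% reduction.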

Rattus norvegicus [39] = species: Rattus norvegicus; assay: animal or person; details: po, read-out: Inhibition

SMILES: CSc1ccc(-c2nc(O)oc2CCN2CCN(c3ccccc3)CC2)cc1
- inhibition in vivo at 70 mg/kg (Mus musculus [1]): 0%
- LD50 [2]: 250 mg/kg
- inhibition in vivo at 70 mg/kg (Mus musculus [3]): 47%
- inhibition in vivo at 70 mg/kg (Rattus norvegicus [4]): 0%
- inhibition in vivo at 70 mg/kg (Rattus norvegicus [5]): 0%

SMILES: CN1CCN(C2=Nc3cc(Cl)ccc3Nc3ccccc32)CC1 [CLOZAPINE]
- ED50 (Mus musculus [6]): 4.5 mg/kg
- ED50 (Mus musculus [7]): 4.5 mg/kg
- ED50 (Mus musculus [8]): 20.1 mg/kg
- ED50 (Mus musculus [9]): 10.3 mg/kg
- ED50 (Mus musculus [10]): 4.2 mg/kg
- ED50 (Mus musculus [11]): 12 mg/kg
- ED50 (Mus musculus [12]): 40 mg/kg
- ED50 (Mus musculus [13]): 3.5 mg/kg
- ED50 (Mus musculus [14]): 4.2 mg/kg
- ED50 (Mus musculus [15]): 23 mg/kg
- ED50 (Mus musculus [16]): 6.9 mg/kg
- ED50 (Mus musculus [17]): 30 mg/kg
- inhibition in vivo at 10 mg/kg (Mus musculus [18]): 0%
- inhibition in vivo at 26 mg/kg (Mus musculus [19]): 37%
- ED50 (Mus musculus [20]): 6.6 mg/kg
- inhibition in vivo at 40 mg/kg (Mus musculus [21]): 10%
- ED50 (Mus musculus [22]): 9.3 mg/kg
- ED50 (Mus musculus [23]): 18.8 mg/kg
- inhibition in vivo at 40 mg/kg (Mus musculus [24]): 0%
- inhibition in vivo at 40 mg/kg (Mus musculus [25]): 0%
- LD50 [2]: 100 mg/kg
- ED50 (Mus musculus [26]): 9.2 mg/kg
- ED50 (Mus musculus [27]): 30 mg/kg
- ED50 (Rattus norvegicus [28]): 34 mg/kg
- inhibition in vivo at 80 mg/kg (Rattus norvegicus [29]): 30%
- inhibition in vivo at 20 mg/kg (Rattus norvegicus [30]): 20%
- inhibition in vivo at 20 mg/kg (Rattus norvegicus [31]): 0%
- inhibition in vivo at 80 mg/kg (Rattus norvegicus [32]): 0%
- inhibition in vivo at 80 mg/kg (Rattus norvegicus [33]): 30%
- inhibition in vivo at 20 mg/kg (Rattus norvegicus [34]): 0%
- ED50 (Rattus norvegicus [35]): 8.6 mg/kg
- inhibition in vivo at 40 mg/kg (Mus musculus [36]): 0%
- ED50 (Mus musculus [37]): 30 mg/kg
- ED50 (Rattus norvegicus [38]): 8 mg/kg
- inhibition in vivo at 26 mg/kg (Rattus norvegicus [39]): 37%
